Experimental data taken from article PMC11734723 (Science Advances, 2025).

Experiments:
[1] = tested on: NFATc1 nuclear translocation; assay: NFATc1 nuclear translocation; type: cell-based, mouse; conditions: ELP-004 100 nM
Outline: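 Murine BMSMC cultures were sampled at 24 h and on days 7, 14 and 21. Cells were fixed in 3.7% PFA (10 min, RT), antigen-retrieved in tris/urea (pH 9.5, 95°C, 10 min), permeabilised in 0.2% Tween 20 and blocked in 1% BSA plus glycine. Anti-NFATc1 (clone 7A6, 200 ng/ml) was applied overnight at 4°C, then Alexa Fluor 488 secondary (2 µg/ml, 1 h) with 7-AAD counterstain. Nuclear colocalisation was assessed by confocal microscopy.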

[2] = tested on: SKG mice; assay: SKG mouse model of RA; type: in vivo; conditions: for bone surface density (BS/TV): femur trabecular bone
Outline: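 Male and female SKG mice received zymosan A (2 mg, single i.p., saline) at 8 weeks of age. From day 3, they were gavaged daily for 8 weeks with test compound in a PLGA lipid nanoemulsion (180 mg/kg) or vehicle. Paws were scored blind weekly to day 56. Micro-CT covered calcaneal pore volume and connectivity density, femoral trabecular bone (1.75 mm) and L5 (2.15 mm), with BMD calibrated against hydroxyapatite phantoms. Analysis used one-tailed unpaired t or Mann-Whitney tests.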

[3] = tested on: murine BMSMCs; assay: Pit assay on osteo-assay surface plates, murine BMSMC-derived osteoclasts; type: cell-based, mouse; conditions: ELP-004 100 nM
Outline: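 Murine BMSMC osteoclasts were grown on synthetic bone-mimetic surface plates with ±test compound (100 nM), fed every 3–5 days, and assayed on days 7, 14 and 21. Cells were removed with 10% bleach (5 min). Matrix was stained with 1% silver nitrate under UV for 20–45 min, treated with 2.5% sodium thiosulphate and dehydrated in ethanol. Average size of 10–30 pits was measured.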

[4] = biological target: T1, mouse TRPC4β (Mus musculus, UniProt Q9QUQ5); assay: Whole-cell patch clamp of Englerin A-induced TRPC4 currents in HEK293 cells; type: cell-based; conditions: for decrease of EA-induced TRPC4 current 45 s after the peak: EA 30 nM
T1 sequence (Q9QUQ5 1-890 isoform Q9QUQ5-2): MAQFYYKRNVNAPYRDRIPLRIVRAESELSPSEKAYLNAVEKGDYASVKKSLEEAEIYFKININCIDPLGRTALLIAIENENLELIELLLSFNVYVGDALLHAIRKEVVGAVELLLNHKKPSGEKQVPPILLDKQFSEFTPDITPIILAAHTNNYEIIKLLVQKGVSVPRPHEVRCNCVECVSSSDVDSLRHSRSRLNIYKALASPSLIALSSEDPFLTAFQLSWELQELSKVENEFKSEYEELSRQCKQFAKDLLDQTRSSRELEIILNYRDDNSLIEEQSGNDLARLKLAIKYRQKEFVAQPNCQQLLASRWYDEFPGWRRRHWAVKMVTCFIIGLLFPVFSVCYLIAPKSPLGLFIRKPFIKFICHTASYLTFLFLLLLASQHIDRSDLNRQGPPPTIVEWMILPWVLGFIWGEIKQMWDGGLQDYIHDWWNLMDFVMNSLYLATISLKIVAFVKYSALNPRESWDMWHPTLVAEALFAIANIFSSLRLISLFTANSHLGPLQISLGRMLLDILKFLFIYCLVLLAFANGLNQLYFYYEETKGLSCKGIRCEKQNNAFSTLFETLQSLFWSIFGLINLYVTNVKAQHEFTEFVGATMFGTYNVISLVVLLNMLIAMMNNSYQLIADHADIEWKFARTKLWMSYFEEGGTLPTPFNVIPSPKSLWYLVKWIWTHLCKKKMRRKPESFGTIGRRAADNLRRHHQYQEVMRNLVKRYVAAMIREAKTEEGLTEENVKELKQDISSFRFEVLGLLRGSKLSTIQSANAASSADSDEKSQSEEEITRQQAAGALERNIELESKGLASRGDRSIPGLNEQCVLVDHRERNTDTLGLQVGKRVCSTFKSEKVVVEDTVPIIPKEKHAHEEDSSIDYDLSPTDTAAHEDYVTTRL
Outline: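 Whole-cell recordings were made from HEK293 cells transiently expressing mouse TRPC4β, using ramps from −100 to +100 mV (200 ms, every 5 s; holding 0 mV). Pipette: CsCl with BAPTA (free Ca²⁺ 400 nM), pH 7.2; bath pH 7.4. After ~30 s in nominally Ca²⁺-free bath, Englerin A (30 nM) was applied. About 10 s after peak, Englerin A plus test compound (10, 30, 100 or 1000 nM) was perfused for ~90–100 s. Currents were read at ±100 mV.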

[5] = tested on: Human PBMCs; assay: TRAP staining, multinucleation and cell size of human PBMC-derived osteoclasts; type: cell-based; conditions: ELP-004 100 nM; for effect on multinucleation: 14 days
Outline: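 Human PBMCs were grown with human mCSF (50 ng/ml) plus RANKL (100 ng/ml), or RANKL (1 ng/ml) with TNFα (2 ng/ml), ±test compound (100 nM), for 14 days. Cells were fixed with 2% PFA (30 min, RT) and stained for TRAP with ELF-97 (200 µM) in acetate/nitrite/tartrate buffer (15 min, RT). After permeabilisation, nuclei were counterstained with 7-AAD. Confocal images were scored for TRAP intensity, TRAP-positive cells and nuclei per cell.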

[6] = biological target: STIM1/Orai1 (Homo sapiens, UniProt Q13586); assay: Store-operated Ca2+ entry; type: cell-based; conditions: Tg 2 μM, 1 mM Ca2+, ELP-004 0 to 1 mM
Outline: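 STIM1–YFP was electroporated into HEK293 cells, which were selected with puromycin (5 µg/ml) and cloned for highest YFP. Orai1–CFP was then added, followed by G418 selection and cloning for highest YFP/CFP and screening for SOCE. Fura2-loaded cells (2 µM, 30 min, RT) were held 10 min in Ca²⁺-free pH 7.2 buffer with thapsigargin (2 µM) and test compound. After baseline, 1 mM Ca²⁺ was added; the read-out was the 340/380 ratio.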

Chain of STIM1/Orai1 (Q13586 23-685, species assumed): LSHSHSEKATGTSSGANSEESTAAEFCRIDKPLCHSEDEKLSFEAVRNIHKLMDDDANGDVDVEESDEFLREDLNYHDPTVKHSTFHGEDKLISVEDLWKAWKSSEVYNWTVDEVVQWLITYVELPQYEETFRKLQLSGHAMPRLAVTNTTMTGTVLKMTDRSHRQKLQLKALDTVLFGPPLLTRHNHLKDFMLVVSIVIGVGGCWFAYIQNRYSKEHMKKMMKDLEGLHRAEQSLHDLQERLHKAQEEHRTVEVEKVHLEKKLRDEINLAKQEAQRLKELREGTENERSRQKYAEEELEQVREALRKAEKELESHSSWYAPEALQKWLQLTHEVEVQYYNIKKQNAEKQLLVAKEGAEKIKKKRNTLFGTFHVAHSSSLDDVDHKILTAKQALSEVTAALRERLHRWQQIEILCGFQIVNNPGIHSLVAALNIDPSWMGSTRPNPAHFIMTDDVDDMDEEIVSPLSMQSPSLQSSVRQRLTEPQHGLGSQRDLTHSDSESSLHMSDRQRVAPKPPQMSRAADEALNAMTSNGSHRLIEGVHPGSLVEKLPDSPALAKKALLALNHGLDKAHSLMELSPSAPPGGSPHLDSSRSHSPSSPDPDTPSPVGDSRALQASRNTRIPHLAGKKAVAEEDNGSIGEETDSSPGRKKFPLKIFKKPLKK

- decrease of EA-induced TRPC4 current 45 s after the peak ([4]; 10 nM ELP-004, +100 mV): 37%
- decrease of EA-induced TRPC4 current 45 s after the peak ([4]; 10 nM ELP-004, −100 mV): 58%
- inhibition of EA-induced TRPC4 currents ([4]; 1 μM ELP-004): lost its inhibitory action
- inhibition of EA-induced TRPC4 currents at higher concentrations ([4]; 30 and 100 nM ELP-004 versus 10 nM): did not show stronger inhibitory effects
- effect on STIM1/Orai1-mediated Ca2+ entry [6]: largely unaffected
Compound: CCC(=O)N(C)c1ccc(Cl)c(Cl)c1 [ELP-004]
- changes in NFAT localization ([1]; BMSMC-derived macrophages (mCSF only)): No significant changes
- effect on NFAT nuclear localization ([1]; LTB4/RANKL): blocked
- effect on NFAT translocation ([1]; RANKL-induced (100 ng/ml)): no effect
- effect on NFAT nuclear localization ([1]; TNFα/RANKL): blocked
- changes in NFAT localization ([1]; low RANKL alone (1 ng/ml)): No significant changes
- arthritic indices versus vehicle controls ([2]; both male and female, ELP-004–LNE 180 mg/kg daily oral): reduced arthritic indices beginning at week 5
- bone surface density in the L5 vertebrae versus vehicle ([2]; both sexes): increased
- trabecular number in the L5 vertebrae versus vehicle ([2]; both sexes): increased
- porosity in the tarsus or calcaneus (μCT) ([2]; either sex, ELP-004–LNE 180 mg/kg daily oral 8 weeks): did not significantly change
- joint inflammation in paws (histology) ([2]; either sex, ELP-004–LNE 180 mg/kg daily oral, without statistical significance): only showed a trend
- BMD in the femurs versus vehicle ([2]; female mice): increased
- bone volume/tissue volume (BV/TV) in the femurs versus vehicle ([2]; female mice): increased
- trabecular number in the femurs versus vehicle ([2]; female mice): increased
- mean BMD of femurs ([2]; female mice, ELP-004-treated): 0.1436 g/mL
- connectivity density of pores in the calcaneus ([2]; females, P < 0.05): attenuated the increase
- rescue of connectivity density of pores in the tarsus ([2]; females, P = 0.056): strong tendency
- bone surface density (BS/TV) ([2]; females, P < 0.05): 6.78 ± 2.20 mm^−1
- connectivity density of pores in the tarsus ([2]; males, P < 0.05): attenuated the increase
- bone surface density (BS/TV) ([2]; males, ELP-004–LNE 180 mg/kg daily oral 8 weeks): 9.60 ± 2.16 mm^−1
- cumulative erosion scores for metatarsals 2, 3, 4 and 5 ([2]; maximum score 12): reduced erosions in female (P < 0.05), but not male
- effect on matrix degradation ([3]; LTB4/RANKL): potent inhibition
- effect on pit formation (matrix degradation) ([3]; RANKL (100 ng/ml)): significant ELP-004–induced inhibition observed on day 21
- effect on matrix degradation ([3]; TNFα/RANKL): completely abolished
- effect on multinucleation ([5]; RANKL): significantly inhibited
- effect on intensity of TRAP+ cells ([5]; RANKL): not intensity
- effect on number of TRAP+ cells ([5]; RANKL): inhibited the number
- effect on cell size ([5]; TNFα-induced osteoclasts): significantly reduced
- effect on multinucleation ([5]; TNFα/RANKL): significantly inhibited
- effect on intensity of TRAP+ cells ([5]; TNFα/RANKL): inhibited
- effect on number of TRAP+ cells ([5]; TNFα/RANKL): inhibited
